ChEMBL document CHEMBL2062389, “Novel Cyclopropyl-Indole Derivatives as HIV Non-Nucleoside Reverse Transcriptase Inhibitors” (ACS Med Chem Lett, 2012)

Assays:
[1] = tested on: Human immunodeficiency virus 1; experiment: Antiviral activity against Human immunodeficiency virus 1 infected in human 293T cells assessed as inhibition of viral replication after 48 hrs by luminescence analysis; type: functional, organism-based; conditions: Human immunodeficiency virus 1, HEK-293T
Summary of the method: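 Single-cycle, nonreplicative phenotypic assay against wild-type HIV-1, using virus-like particles made with an HIV-1 retroviral vector system. Compounds incubated with 293T cells and VLPs for 48 h. Inhibition quantified by luminescence and reported as IC50 (μM).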

[2] = Cytotoxicity against human 293T cells after 48 hrs by colorimetric analysis; type: cell-based; conditions: HEK-293T cells

| Compound | IC50 [1] | CC50 at 48 h [2] |
| --- | --- | --- |
| CCOC(=O)c1[nH]c2ccc(Cl)cc2c1C1(C)CC1 | 2.25 µM | 44.3 µM |
| O=C(O)c1[nH]c2ccc(Cl)cc2c1C1(c2cccs2)CC1 | 48.2 µM | 140 µM |
| Cc1ccnc2c1NC(=O)c1cccnc1N2C1CC1 [NEVIRAPINE] | 0.087 µM | – |
| OCc1[nH]c2ccc(Cl)cc2c1C1(c2cccs2)CC1 | 14.4 µM | 36.6 µM |
| NC(=O)c1[nH]c2ccc(Cl)cc2c1C1(c2cccs2)CC1 | 0.121 µM | 25.6 µM |

Continued, in another order:

| IC50 [1] | Compound | CC50 at 48 h [2] |
| --- | --- | --- |
| 0.065 µM | CCOC(=O)c1[nH]c2ccc(Cl)cc2c1C1(c2cccs2)CC1 | 67.1 µM |
| 8.25 µM | OCc1[nH]c2ccc(Cl)cc2c1C1(c2ccccc2)CC1 | 34.1 µM |
| 0.085 µM | CCOC(=O)c1[nH]c2ccc(Cl)cc2c1C1(c2ccccc2)CC1 | 30.3 µM |
| 0.066 µM | CCOC(=O)c1[nH]c2ccc(Br)cc2c1C1(c2ccccc2)CC1 | 24.5 µM |
| 28.5 µM | O=C(O)c1[nH]c2ccc(Cl)cc2c1C1(c2ccccc2)CC1 | 92.3 µM |
| 0.096 µM | NC(=O)c1[nH]c2ccc(Cl)cc2c1C1(c2ccccc2)CC1 | 14.2 µM |
